Measurements from ChEMBL document CHEMBL4725282, “Discovery of a Conformationally Constrained Oxazolidinone with Improved Safety and Efficacy Profiles for the Treatment of Multidrug-Resistant Tuberculosis” (J Med Chem, 2020).
≈ marks a conversion by molar mass, not a printed value.

Experiments:
[1] = tested on: Mycobacterium tuberculosis; assay: Antitubercular activity against linezolid-resistant Mycobacterium tuberculosis incubated for 7 days by microplate alamar blue assay; assay type: functional; settings: 168 h, time 7 day
In short: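 MIC determined by microplate alamar blue assay (MABA) following a published protocol.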

[2] = Ratio of MIC for antitubercular activity against linezolid-resistant Mycobacterium tuberculosis to MIC for antitubercular activity against Mycobacterium tuberculosis H37Rv; assay type: functional

In the case of CC(=O)NC[C@@H]1OC(=O)N2c3cc(F)c(N4CC[S+]([O-])CC4)cc3OC[C@@H]12, the MIC [1] is reported as 6.68 µg/mL (≈ 16.8 µM) and the Ratio [2] is reported as 4.
Work on CC(=O)NC[C@@H]1OC(=O)N2c3cc(F)c(N4CCSCC4)cc3OC[C@@H]12 [listing 1 of 2 here] yielded an MIC [1] of 0.24 µg/mL (≈ 0.629 µM).
For CC(=O)NC[C@@H]1OC(=O)N2c3cc(F)c(N4CCSCC4)cc3OC[C@@H]12 [listing 2 of 2 here], the Ratio [2] was 4.
Work on NNC(=O)c1ccncc1 [ISONIAZID] yielded an MIC [1] of 0.04 µg/mL (≈ 0.292 µM).
With CC(=O)NC[C@H]1CN(c2ccc(N3CCOCC3)c(F)c2)C(=O)O1 [LINEZOLID] the MIC [1] was 3.92 µg/mL (≈ 11.6 µM).
For CO[C@H]1/C=C/O[C@@]2(C)Oc3c(C)c(O)c4c(O)c(c(/C=N/N5CCN(C)CC5)c(O)c4c3C2=O)NC(=O)/C(C)=C\C=C\[C@H](C)[C@H](O)[C@@H](C)[C@@H](O)[C@@H](C)[C@H](OC(C)=O)[C@@H]1C [RIFAMPIN], the MIC [1] was 0.03 µg/mL (≈ 0.0365 µM).
For CC(=O)NC[C@H]1CN(c2ccc(N3CCSCC3)c(F)c2)C(=O)O1 [SUTEZOLID], the MIC [1] was 0.96 µg/mL (≈ 2.72 µM) and the Ratio [2] was 4.
